Hit rate of the full screen: of about 200,000 compounds, about 2,000 (1%) were called active. The entries come from a sample that favours actives as a whole. Unmarked numbers belong to inactive results.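 How the source made its calls: active means inhibition above the campaign mean inhibition of all tested compounds plus 3 SD (cut at about 20% in these data); inactive means the rest.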

What is called inhibition is the relative decrease from the control value, in per cent.

Neuropeptide Y receptor type 1 (Homo sapiens), sequence (P25929 whole entry, looked up): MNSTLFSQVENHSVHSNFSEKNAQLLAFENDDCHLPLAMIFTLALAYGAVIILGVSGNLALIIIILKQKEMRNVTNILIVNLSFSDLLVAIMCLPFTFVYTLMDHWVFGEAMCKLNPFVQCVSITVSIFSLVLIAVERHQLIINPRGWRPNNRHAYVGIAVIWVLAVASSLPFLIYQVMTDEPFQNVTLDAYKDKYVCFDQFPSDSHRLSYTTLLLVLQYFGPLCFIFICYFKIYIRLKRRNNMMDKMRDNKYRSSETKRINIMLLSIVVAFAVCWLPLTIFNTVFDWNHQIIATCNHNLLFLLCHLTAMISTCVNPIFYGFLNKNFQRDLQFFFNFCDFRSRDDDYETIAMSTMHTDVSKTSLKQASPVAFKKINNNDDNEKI

This experiment deals with Neuropeptide Y receptor type 1 (Homo sapiens) (UniProt P25929). The experiment can be described thus: NPY-Y1 receptor antagonists, primary screen, cell-based (AID 1040).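 Further: 0% = DMSO wells given NPY plus isoproterenol and 100% = isoproterenol alone without NPY.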 The following applies: HEK293-CNG Y1 cells, membrane potential fluorescence; at 3.6 µM; active compounds read high; NPY at EC95, then isoproterenol. Put shortly:
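Material: HEK293 Y1/CNG channel cell line; also added: NPY (25 nM), isoproterenol (1 µM), Ro 20-1724 (25 µM); doses: one concentration, 3.6 µM, in 0.4% DMSO; schedule: compound incubation 1 h at room temperature, readout 45 min post-stimulation; technique: membrane potential fluorescence; measure: fluorescence ratio normalized to % inhibition between controls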
With `O=C(Nc1ccccc1Cl)c1ccc2nsnc2c1`, the inhibition is 0.69%.
Then `CO/N=C/c1cn(-c2ccc(Cl)cc2)nn1`, with -3.05%; and `COCCn1c(-c2ccc(OC)c(OC)c2)nc2ccccc21`, with 1.65%.
With `Cc1ccc(S(=O)(=O)NCCSc2ccccc2)cc1[N+](=O)[O-]`, the inhibition was 20.1%.
On to `O=C(CC1CCCCC1)NCc1ccc(F)cc1`, for which the inhibition is -0.26%.
For the compound `COc1ccc2oc(=O)c(C(=O)N3CCCC3)cc2c1`, the inhibition was 1%.
For the compound `CC1CN(CCOc2ccccc2[N+](=O)[O-])CC(C)O1` (stereo unspecified), the inhibition is -1.43%.
Consider `Cc1occc1C(=O)N1CCCc2ccccc21`, for which the inhibition is 1.99%.
`c1ccc(-c2oc3ncnc(N4CCOCC4)c3c2-c2ccccc2)cc1`: the inhibition is 4.24%.
With `O=C(Nc1ccccc1N1CCN(c2ccccc2)CC1)c1cccc(F)c1`, the inhibition was 44.1% (active).
As to `Cc1cc(Oc2ccc(Cl)cc2)nc(SCC(=O)c2ccccc2)n1`, the inhibition was 44.4% (active).
Turning to `O=C(CN1CCN(c2ccc(O)cc2)CC1)NC1CCCc2ccccc21` (stereo unspecified), the inhibition was 4.77%.
The value for `CC(C)(C)NCc1cc(Br)ccc1OC1CCCC1` was 37.7% (active); that for `COC(=O)c1cc(C(=O)CSc2nc(C)cc(C)n2)ccc1O` was -2.7%.
With `Nc1ccc(Cl)c(S(=O)(=O)Nc2ccccc2Cl)c1`, the inhibition is -0.95%.
For `Cc1cccc(-c2ncc(CN3CCC(CO)(CCCc4ccccc4)CC3)cn2)c1`, the inhibition was 4.93%.
The value for `Cc1ccc(OCC(=O)NC(C)c2ccccc2)c([N+](=O)[O-])n1` (stereo unspecified) was 19.9%.
Take `Cc1ccc(S(=O)(=O)CC(=O)Nc2c(C)n(C)n(-c3ccccc3)c2=O)cc1`: the inhibition is 1%.
For `CCCCCOC(=O)c1ccc(N2C(=O)C3C4C=CC(C4)C3C2=O)cc1` (stereo unspecified), the inhibition was -0.77%.
The value for `CN(C)S(=O)(=O)c1cccc(NC(=O)COC(=O)c2cc(=O)[nH]c(=O)[nH]2)c1` was 0.75%; that for `CS(=O)(=O)N(CC(=O)N1CCCC1)Cc1ccccc1` was 1.29%.
Then `O=C(COC(=O)C1CC2C=CC1C2)Nc1ccccc1` (stereo unspecified), with -2.39%.
With `C/C(=N/O)c1ccc(N2C(=O)C3C4C=CC(C3C2=O)C2C3C(=O)N(c5ccc(/C(C)=N/O)cc5)C(=O)C3C42)cc1` (stereo unspecified), the inhibition was 20.7% (active).
For `COCCCNC(=S)N1CCCC(c2nc3cc(C)c(C)cc3[nH]2)C1` (stereo unspecified), the inhibition is -0.11%.
On to `Cc1ccc(COc2ccc(/C=N/NC(=O)CN3CCCCC3)cc2)cc1`, for which the inhibition was 16.6%.
For the compound `C/C(=N\N)c1c(-c2ccccc2)c2cc(Br)ccc2[nH]c1=O`, the inhibition is -0.69%.
Then `COc1ccc(OC)c(NC(=O)CN(Cc2ccc(Cl)cc2)S(C)(=O)=O)c1`, with -0.76%; and `CCCSc1nc(NCc2ccco2)c2c3c(sc2n1)COC(C)(CC)C3` (stereo unspecified), with 30.4% (active).
Regarding `Cc1ccccc1NC(=O)Cn1c(=O)n(CC2CCCO2)c(=O)c2ccccc21` (stereo unspecified), the inhibition is 0.4%.
Take `Cc1ccccc1-c1n[nH]c(=S)n1C`: the inhibition was 1.64%.
`O=C(O)CSc1nccc2ccccc12`: the inhibition is 21.7% (active).
For `CCCOc1ccc(C(=O)C(CCC(CNCC)C(=O)c2ccc(OCCC)cc2)CNCC)cc1` (stereo unspecified), the inhibition is 41.9% (active).
On to `COc1cc(OC)cc(-c2nnc(SCC(=O)Nc3ccc(C(=O)O)cc3)s2)c1`, for which the inhibition is -5.61%.
On to `Cc1cccc2cc(CN(Cc3ccc4c(c3)OCO4)Cc3nnnn3C3CCCC3)c(=O)[nH]c12`, for which the inhibition was -4.12%.
For `CCCS(=O)(=O)N1CCCC(C(=O)N2CCN(c3ccccc3)CC2)C1` (stereo unspecified), the inhibition was 0.57%.
Then `CC(C)Cn1cnc2c1c(=O)n(CC(O)c1ccccc1)c(=O)n2CC(C)C` (stereo unspecified), with 20.6% (active).
`CC1COc2ccccc2N1C(=O)c1cccnc1Cl` (stereo unspecified): the inhibition is 1.41%.
On to `Cc1cnc(C(=O)OCC(=O)NCCCc2ccccc2)cn1`, for which the inhibition is 2.73%.
Then `O=C(CN1CCN(C(=O)c2ccco2)CC1)Nc1ccc2c(c1)OCO2`, with 0.97%; and `CCOC(=O)N1CCN(C(=S)Nc2ccc(C)cc2C)CC1`, with 3.77%; and `COc1ccc(C(CC(=O)O)NC(=O)Cc2ccccc2)cc1` (stereo unspecified), with -4.05%.

Source of the values: PubChem BioAssay AID1040 (The Scripps Research Institute Molecular Screening Center, 2008).
